Data on 1 compound can be found in ChEMBL document CHEMBL3745688, “Discovery of novel hybrids of diaryl-1,2,4-triazoles and caffeic acid as dual inhibitors of cyclooxygenase-2 and 5-lipoxygenase for cancer therapy” (Eur J Med Chem, 2016).

Each structure is given as a SMILES string.

The IC50 is the concentration at which inhibition is half-maximal.

The nature of experiment [1]: Selectivity index, ratio of IC50 for rat COX2 to IC50 for calf COX1. An outline of the steps:
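Ratio of COX-2 IC50 to COX-1 IC50. COX-2 was measured in rat peritoneal macrophages: 1.0×10^6/well in RPMI 1640 with 5% FCS, grown 24 h, COX-1 inactivated with 1 mM aspirin, COX-2 induced with LPS 1 µg/mL for 6 h, compound added for 30 min, then arachidonic acid 10 µM for 20 min, PGE2 read by EIA. COX-1 was measured in calf aortic endothelial cells by 6-keto-PGF1α radioimmunoassay.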

Experiment [2] has as its system A549. Kind of experiment: Induction of apoptosis in human A549 cells assessed as early apoptotic cells at 5 uM after 72 hrs by annexinV-APC/7-AAD staining based flow cytometry (reference value: 5.7%). The class given is functional.
The test system of experiment [3] is A549. Kind of experiment: Cell cycle arrest in human A549 cells assessed as accumulation at G1 phase at 25 uM after 72 hrs by propidium iodide staining based flow cytometry (reference value: 53.66%). The format is functional. A general note: In flow cytometry, cells or beads pass a laser one at a time.
The test system of experiment [4] is A549. Description: Induction of apoptosis in human A549 cells assessed as late apoptotic cells at 25 uM after 72 hrs by annexinV-APC/7-AAD staining based flow cytometry (reference value: 1.81%). The class given is functional.
Experiment [5] relates to A549. Kind of experiment: Induction of apoptosis in human A549 cells assessed as early apoptotic cells at 25 uM after 72 hrs by annexinV-APC/7-AAD staining based flow cytometry (reference value: 5.7%). The class given is functional.
In experiment [6] the test system is A549. Kind of experiment: Cell cycle arrest in human A549 cells assessed as accumulation at G2 phase at 1 uM after 72 hrs by propidium iodide staining based flow cytometry (reference value: 3.88%). The class given is functional.
The test system of experiment [7] is A549. Kind of experiment: Cell cycle arrest in human A549 cells assessed as accumulation at S phase at 1 uM after 72 hrs by propidium iodide staining based flow cytometry (reference value: 42.46%). The format is functional.
Experiment [8] concerns the target T1, Polyunsaturated fatty acid 5-lipoxygenase (Rattus norvegicus, UniProt P12527).
T1 sequence (P12527 whole entry): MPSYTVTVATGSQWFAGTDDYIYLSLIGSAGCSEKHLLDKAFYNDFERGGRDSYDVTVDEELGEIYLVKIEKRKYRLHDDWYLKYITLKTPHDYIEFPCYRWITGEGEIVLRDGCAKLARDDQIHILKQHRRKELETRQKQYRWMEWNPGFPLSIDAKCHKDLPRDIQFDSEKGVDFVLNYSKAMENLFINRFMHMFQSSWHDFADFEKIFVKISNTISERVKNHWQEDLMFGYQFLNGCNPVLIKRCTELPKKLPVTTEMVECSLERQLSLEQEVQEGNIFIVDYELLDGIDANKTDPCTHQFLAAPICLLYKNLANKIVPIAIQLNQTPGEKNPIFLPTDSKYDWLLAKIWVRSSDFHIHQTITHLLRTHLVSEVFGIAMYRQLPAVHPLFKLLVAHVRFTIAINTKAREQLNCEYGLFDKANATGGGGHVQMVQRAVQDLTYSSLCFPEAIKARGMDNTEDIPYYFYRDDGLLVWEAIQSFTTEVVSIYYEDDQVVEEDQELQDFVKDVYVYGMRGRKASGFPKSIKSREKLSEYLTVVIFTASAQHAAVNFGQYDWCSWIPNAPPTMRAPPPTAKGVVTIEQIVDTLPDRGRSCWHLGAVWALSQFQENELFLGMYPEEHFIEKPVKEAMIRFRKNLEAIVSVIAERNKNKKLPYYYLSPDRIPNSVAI
Kind of experiment: Inhibition of 5-LOX in Sprague-Dawley rat leukocytes assessed as A23187 stimulated LTB4 production pretreated for 30 mins followed by addition of A23187 for 30 mins by EIA. The class given is cell-based. An outline of the steps: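 Rat peritoneal leukocytes collected from Sprague-Dawley rats primed i.p. with 0.2% glycogen (20 mL/kg). Cells in Hanks solution plated at 1.0×10^6/well and held 10 min at 37 °C. Pretreated 30 min with L-cysteine (10 mM), indomethacin (1 mg/L) and compound or DMSO. A23187 added for 30 min. LTB4 in the clarified supernatant measured by EIA; % inhibition from OD; IC50 by Bliss method.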

Experiment [9] relates to A549. Description: Induction of apoptosis in human A549 cells after 3 days by annexinV-APC/7-AAD staining based flow cytometry. The format is functional, cell-based.
Experiment [10] concerns A549. Kind of experiment: Cell cycle arrest in human A549 cells assessed as accumulation at G2 phase at 25 uM after 72 hrs by propidium iodide staining based flow cytometry (reference value: 3.88%). The class given is functional.
Experiment [11] can be described thus: Antiproliferative activity against human PC3 cells after 72 hrs by MTT assay. The class given is functional, cell-based. To be noted: PC-3, 72 h. In a few lines:
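Cells seeded at 5×10^4/well, grown 24 h at 37 °C in 5% CO₂, then exposed to compounds dissolved in DMSO at a range of concentrations for 72 h. MTT (5 mg/mL in PBS) added for 4 h, then OD read at 570 nm. IC50 taken from dose-response curves, mean ± S.D. of three independent experiments.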
(Formazan colour is commonly taken as a measure of viable cells.)

In experiment [12] the test system is A549. Description: Induction of apoptosis in human A549 cells assessed as viable cells at 1 uM after 72 hrs by annexinV-APC/7-AAD staining based flow cytometry (reference value: 92.08%). To be noted: A549, 72 h, read-out: Activity. The format is functional.

On to `CS(=O)(=O)c1ccc(-c2nc(SCCCOC(=O)/C=C/c3ccc(O)c(O)c3)nn2-c2ccc(F)cc2)cc1`, for which, in [1], the Ratio IC50 came to 0.014. The Activity in [2] is 23.68%; in experiment [3] it was 47.29%; in [4], 6.15%; in experiment [5] it was 37.2%; in experiment [6], 7.24%; in [7] it was 42.92%. In addition, the Activity entry in experiment [9] is “Dose-dependent effect”; in [10] it was 20.53%. The figures for the IC50 in experiment [8] and in experiment [11] were 0.71 µM and 10.1 µM, respectively. The viability at 1 µM in [12] was 86.2%.
